Experiment [1] relates to Saccharomyces cerevisiae. The experiment can be described thus: Antimicrobial activity against Saccharomyces cerevisiae X2180 1A. The class given is functional.
In experiment [2] the test system is Schizosaccharomyces pombe. The experiment can be described thus: Antimicrobial activity against Schizosaccharomyces pombe L972 h-. The class given is functional.
Experiment [3] has as its system Candida albicans. The experiment in a line: Antimicrobial activity against Candida albicans IFO 1061. The class given is functional.
For experiment [4], the system named is Rhodotorula mucilaginosa. The experiment in a line: Antimicrobial activity against Rhodotorula mucilaginosa IFO 0001. The class given is functional.
Experiment [5] has as its system Aspergillus niger. The experiment can be described thus: Antifungal activity against Aspergillus niger ATCC 6275. The class given is functional.
Experiment [6] has as its system Mucor mucedo. The experiment in a line: Antifungal activity against Mucor mucedo IFO 7684. In kind it is functional.
In experiment [7] the test system is Penicillium chrysogenum. The experiment in a line: Antifungal activity against Penicillium chrysogenum IFO 4626. In kind it is functional.
In experiment [8] the test system is Rhizopus arrhizus. The experiment can be described thus: Antifungal activity against Rhizopus oryzae IFO 4766. The class given is functional.
For experiment [9], the system named is Bacillus subtilis. The experiment can be described thus: Antibacterial activity against Bacillus subtilis IFO 3007. The class given is functional. An outline of the steps: (§1)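 MIC by serial twofold broth dilution; bacteria grown in 3% nutrient broth at 37 °C, read after 24 h of cultivation.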
The test system of experiment [10] is Saccharomyces cerevisiae. The experiment in a line: ROS production in Saccharomyces cerevisiae cells at lethal concentration. The class given is functional, organism-based. An outline of the steps:
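S. cerevisiae cells (10^7 cells/ml) preloaded with 40 µM DCFH-DA in YPD medium, 30 °C, 60 min. Then exposed to compound in YPD at 30 °C for 60 min, washed and resuspended in phosphate-buffered saline. Fluorescence of 10^7 cells read at excitation 480 nm, emission 530 nm. Intensity reported directly as arbitrary units.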

Experiment [11] has as its system Saccharomyces cerevisiae. The experiment in a line: Antimicrobial activity against Saccharomyces cerevisiae IFO 0203. The class given is functional.
Experiment [12] relates to Schizosaccharomyces pombe. The experiment can be described thus: Antimicrobial activity against Schizosaccharomyces pombe IFO 0342. The class given is functional.
Experiment [13] has as its system Schizosaccharomyces pombe. The experiment can be described thus: Antimicrobial activity against Schizosaccharomyces pombe SA21 h+. In kind it is functional.
Experiment [14] concerns Escherichia coli. The experiment can be described thus: Antibacterial activity against Escherichia coli IFO 2545. The class given is functional. An outline of the steps: as §1
Experiment [15] has as its system Micrococcus luteus. The experiment in a line: Antibacterial activity against Micrococcus luteus IFO 3333. The class given is functional. The procedure, abridged: as §1
For experiment [16], the system named is Saccharomyces cerevisiae. The experiment can be described thus: ROS production in Saccharomyces cerevisiae cells at 10 uM. In kind it is functional, organism-based. The procedure, abridged: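 Yeast cells (10^7 cells/ml) preloaded with 40 µM DCFH-DA in YPD at 30 °C for 60 min, then exposed to compound in YPD at 30 °C for 60 min. Cells washed and resuspended in PBS. Fluorescence read at ex 480/em 530 nm and given in arbitrary units.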

What is called MIC is the lowest concentration found to suppress growth. The low end stands for a more susceptible organism, the high end for a less susceptible organism.

In brackets after ≈: the same amount, converted by molar mass. Activity calls are given as the source filed them. The rule behind the calls is not given here.

As to `C/N=C(/N)NCCC/C=C/CCC[C@H](C)C[C@H](C)[C@H]1OC(=O)C(C)C(O)/C=C/C(C)C(O)CC(O)C(C)C(O)CCC(C)C(O)CC2(O)OC(CC(OC(=O)CC(=O)O)CC(O)CC(O)C(C)C(O)/C=C/C=C/C1C)CC(O)C2O` (stereo not given in full) [NIPHIMYCIN], the MIC in [1] stood at 5 µM (≈ 5.71 µg/mL); in [2] it was 2 µM (≈ 2.28 µg/mL); in [3] it was 2 µM (≈ 2.28 µg/mL); in [4], 2 µM (≈ 2.28 µg/mL); in [5], 2 µM (≈ 2.28 µg/mL); in experiment [6] it was 10 µM (≈ 11.4 µg/mL). In addition, the minimum inhibitory concentration (MIC) came out at 1 µM (≈ 1.14 µg/mL) in experiment [7], 1 µM (≈ 1.14 µg/mL) in [8] and 5 µM (≈ 5.71 µg/mL) in [9]. The result in experiment [10] was Active.
As for `CCCCCCCC/N=C(\N)NC`, the MIC in experiment [1] was > 400 µM; in experiment [11], > 400 µM; in experiment [12], 400 µM (≈ 74.1 µg/mL); in [2] it was 200 µM (≈ 37.1 µg/mL); in experiment [13], 400 µM (≈ 74.1 µg/mL); in experiment [3], > 400 µM. The MIC is > 400 µM in experiment [4]; > 400 µM in experiment [5]; > 400 µM in [6]; 100 µM (≈ 18.5 µg/mL) in experiment [7]; > 400 µM in [8]; 400 µM (≈ 74.1 µg/mL) in experiment [14]. Moreover, the MIC in [9] and in experiment [15] was > 400 µM each time.
Consider `C/N=C(/N)NCCCCCCCCCCCCO`, for which the MIC in experiment [1], in experiment [11], in experiment [12], in experiment [2], in [13] and in experiment [3] was > 400 µM each time. The MIC in experiment [4], in experiment [5], in [6], in experiment [7], in experiment [8] and in [14] was > 400 µM in each case. The MIC in [9] and in experiment [15] was > 400 µM each time.
`CNC(=N)NCCCCCCCCCCCC(=O)OC`: the minimal inhibitory concentration (MIC) is > 400 µM in experiment [1]; > 400 µM in experiment [11]; 400 µM (≈ 114 µg/mL) in experiment [12]; 400 µM (≈ 114 µg/mL) in [2]; 400 µM (≈ 114 µg/mL) in experiment [13]; > 400 µM in experiment [3]. The MIC in experiment [4] is 200 µM (≈ 57.1 µg/mL); in experiment [5] it was 200 µM (≈ 57.1 µg/mL); in experiment [6], > 400 µM; in experiment [7] it was 200 µM (≈ 57.1 µg/mL); in experiment [8], > 400 µM; in experiment [14], 400 µM (≈ 114 µg/mL). The MIC in [9] is 400 µM (≈ 114 µg/mL); in [15], > 400 µM.
For the compound `C[C@@H]1[C@H](O)[C@@H](C)/C=C/C=C/C=C/C=C/C=C/C=C/C=C/[C@H](O[C@@H]2O[C@H](C)[C@@H](O)[C@H](N)[C@@H]2O)C[C@@H]2O[C@](O)(C[C@@H](O)C[C@@H](O)[C@H](O)CC[C@@H](O)C[C@@H](O)CC(=O)O[C@H]1C)C[C@H](O)[C@H]2C(=O)O`, the outcome in experiment [16] was inactive.
Regarding `CCCCCCCCCCCCCCCC/N=C(\N)NC`, the MIC in experiment [1] amounted to 100 µM (≈ 29.8 µg/mL); in [11] it was 50 µM (≈ 14.9 µg/mL); in experiment [12], 25 µM (≈ 7.44 µg/mL); in experiment [2] it was 12.5 µM (≈ 3.72 µg/mL); in experiment [13], 12.5 µM (≈ 3.72 µg/mL); in experiment [3], 200 µM (≈ 59.5 µg/mL). Also, the MIC in [4] was determined as 12.5 µM (≈ 3.72 µg/mL); in experiment [5], 25 µM (≈ 7.44 µg/mL); in experiment [6], 12.5 µM (≈ 3.72 µg/mL); in experiment [7] it was 6.25 µM (≈ 1.86 µg/mL); in experiment [8], 50 µM (≈ 14.9 µg/mL); in [14], 50 µM (≈ 14.9 µg/mL). The results for the MIC in experiment [9] and in [15] were 12.5 µM (≈ 3.72 µg/mL) and > 400 µM, respectively. The outcome in experiment [10] was Active.
With `C/N=C(/N)NCCCCCCCCCCCC(=O)O`, the MIC in experiment [1] was 400 µM (≈ 109 µg/mL); in experiment [11] it was > 400 µM; in experiment [12], 200 µM (≈ 54.3 µg/mL); in experiment [2] it was 200 µM (≈ 54.3 µg/mL); in experiment [13] it was 200 µM (≈ 54.3 µg/mL); in experiment [3] it was 400 µM (≈ 109 µg/mL). For the same compound, the MIC is 200 µM (≈ 54.3 µg/mL) in experiment [4]; > 400 µM in experiment [5]; 400 µM (≈ 109 µg/mL) in experiment [6]; 400 µM (≈ 109 µg/mL) in experiment [7]; > 400 µM in experiment [8]; 400 µM (≈ 109 µg/mL) in experiment [14]. Further, the MIC in experiment [9] came out at 100 µM (≈ 27.1 µg/mL); in [15], 400 µM (≈ 109 µg/mL).
Regarding `CCCCCCCCCCCC/N=C(\N)NC`, the minimum inhibitory concentration (MIC) in [1] amounted to 100 µM (≈ 24.1 µg/mL); in [11] it was 100 µM (≈ 24.1 µg/mL); in experiment [12], 50 µM (≈ 12.1 µg/mL); in [2] it was 50 µM (≈ 12.1 µg/mL); in experiment [13] it was 50 µM (≈ 12.1 µg/mL); in experiment [3], 400 µM (≈ 96.6 µg/mL). Besides, the MIC in experiment [4] is 50 µM (≈ 12.1 µg/mL); in experiment [5], 50 µM (≈ 12.1 µg/mL); in experiment [6], 50 µM (≈ 12.1 µg/mL); in [7], 25 µM (≈ 6.04 µg/mL); in [8] it was 200 µM (≈ 48.3 µg/mL); in experiment [14] it was 50 µM (≈ 12.1 µg/mL). The results for the MIC in experiment [9] and in experiment [15] were 25 µM (≈ 6.04 µg/mL) and > 400 µM, respectively.
Take `CCCC/N=C(\N)NC`: the minimal inhibitory concentration (MIC) in [1], in experiment [11], in experiment [12], in [2], in experiment [13] and in experiment [3] was > 400 µM throughout. For the same compound, the MIC in experiment [4] is > 400 µM; in [5], > 400 µM; in experiment [6], > 400 µM; in [7], 100 µM (≈ 12.9 µg/mL); in [8] it was > 400 µM; in experiment [14] it was 400 µM (≈ 51.7 µg/mL). In addition, the MIC in experiment [9] and in experiment [15] was > 400 µM each time.

Source of the values: ChEMBL document CHEMBL1139668, “Structure-activity relationship studies on niphimycin, a guanidylpolyol macrolide antibiotic. Part 1: The role of the N-methyl-N''-alkylguanidinium moiety” (2006).
